Rows were chosen to be rich in hits. Some 5.8% of all compounds tested hit in one or more screens of this group.
IDH1 mut inh = blocks human IDH1 R132H reductase activity; diaphorase/resazurin fluorescence, 60 min; inhibition, % at 10 µM; 70,000 tested, 0.18% active; AID 624101; in the data active = inhibition above about 34%; inconclusive = no clear call, values can overlap the other calls; inactive = below about 11%;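 note: 0% = DMSO and 100% = no enzyme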
Target sequence (O75874 whole entry R132H): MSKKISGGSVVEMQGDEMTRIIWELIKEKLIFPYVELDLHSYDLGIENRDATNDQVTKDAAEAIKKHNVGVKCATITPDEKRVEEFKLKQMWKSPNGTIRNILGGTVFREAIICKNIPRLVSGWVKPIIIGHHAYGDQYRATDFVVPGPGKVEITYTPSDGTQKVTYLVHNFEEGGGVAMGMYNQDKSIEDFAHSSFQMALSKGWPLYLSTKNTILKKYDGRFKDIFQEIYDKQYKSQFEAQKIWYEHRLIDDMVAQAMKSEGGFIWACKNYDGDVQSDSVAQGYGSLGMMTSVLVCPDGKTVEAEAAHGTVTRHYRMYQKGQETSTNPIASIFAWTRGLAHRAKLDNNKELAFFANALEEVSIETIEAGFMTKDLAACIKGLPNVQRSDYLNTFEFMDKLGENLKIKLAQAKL
Pf Dd2 inh = blocks growth of Plasmodium falciparum Dd2 parasites | P. falciparum Dd2 growth, SYBR Green, 72 h; stronger effect = lower value | activity change, % at 10 µM | 94,000 tested, 2.3% active; in the data active = activity change below about -80%; inconclusive = no clear call, values can overlap the other calls
T cruzi growth-1 = inhibitors of T. cruzi proliferation. T. cruzi beta-gal in NIH3T3, GalScreen luminescence, 90 h. inhibition, % at 8.34 µM. 77,000 tested, 5.9% active;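 active = mean inhibition above about 93%, with at least 55% of replicates each passing it, limit read from the data, passing the limit was not always enough; inconclusive = only one of those two conditions holds; inactive = neither condition holds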
KDM4C inh = KDM4C (human) demethylase inhibition; inhibition, % at 12.5 µM; 96,000 tested, 0.15% active; Q9H3R0; GST-KDM4C 2-372, H3K9me3 peptide, LANCE TR-FRET; AID 720574;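 active = mean replicate inhibition above about 25%, with at least 55% of replicates also reaching it, limit read from the data, passing the limit was not always enough; inconclusive = only one of those two conditions met; inactive = neither condition met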
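Test system: N-terminal GST-fused human GASC-1 (KDM4C) fragment, residues 2-372; quantity: GASC-1 enzyme at 10 nM final in reaction; dosing: single dose; schedule: 30 min demethylation and 1 h detection at room temperature; signal: LANCE TR-FRET, excitation 340 nm, emissions 618 and 671 nm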
T cruzi growth-2 = Trypanosoma cruzi proliferation inhibition. shares compounds with T cruzi growth-1. T. cruzi beta-gal in NIH3T3, GalScreen luminescence, 90 h. inhibition, % at 8.35 µM. 5,600 tested, 72% active. AID 651739;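 active = mean replicate inhibition above about 95% and at least 55% of replicates individually reaching it, limit read from the data; inconclusive = only one of the two criteria is met; inactive = neither criterion is met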
T cruzi growth-3 = Trypanosoma cruzi proliferation inhibition. AID 651740. T. cruzi beta-gal in NIH3T3, GalScreen luminescence, 90 h. shares compounds with T cruzi growth-1. inhibition, % at 2.09 µM. 5,600 tested, 21% active;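 active = mean inhibition above about 95%, with at least 55% of replicates also reaching it, limit read from the data; inconclusive = meets just one of the two conditions; inactive = meets neither condition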;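 note: plate controls were neutral control median for no effect and positive control median for full effect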
3T3 cytotox = kills mouse NIH/3T3 fibroblasts | AID 651742 | cytotoxicity (signal decrease), % at 8.35 µM | shares compounds with T cruzi growth-1 | 5,600 tested, 14% active | NIH/3T3 viability, CellTiter-Glo ATP luminescence, 90 h;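 active = mean signal decrease across replicates above about 35% based on untreated-well scatter, with enough replicates individually passing, limit read from the data; inconclusive = no rule stated though some were filed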;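 note: 0% = median of neutral control wells and 100% = median of positive control wells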
NIH3T3 tox 2 = kills mouse NIH/3T3 fibroblasts; shares compounds with T cruzi growth-1; 5,600 tested, 56% active; NIH/3T3 viability, CellTiter-Glo ATP luminescence, 90 h; AID 651744; inhibition, % at 24.9 µM;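 active = mean loss of cell viability signal at or above a set limit, and enough replicates individually reaching it; inconclusive = meets only the mean limit or only the replicate share; inactive = meets neither condition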;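 note: 0% = median of neutral control wells and 100% = median of positive control wells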
* marks the source's active call; other numbers are inactive results; ? = inconclusive; · = no result shown.

SMILES	IDH1 mut inh	Pf Dd2 inh	T cruzi growth-1	KDM4C inh	T cruzi growth-2	T cruzi growth-3	3T3 cytotox	NIH3T3 tox 2
CCc1cccc(C)c1NC(=O)CN(C)S(=O)(=O)c1ccc(Cl)cc1	0	·	·	·	·	·	·	·
Cc1cccc(-c2ccc([C@H]3[C@@H](CO)N4CCCCN(Cc5ccncc5)C[C@@H]34)cc2)c1	·	-2	103*	4	111*	68	25	105*
O=C(Nc1ccc(F)cc1)N1CCCCN2[C@@H](CO)[C@H](c3ccc(-c4cccc(F)c4)cc3)[C@@H]2C1	·	-30	106*	1	95*	80	120*	103*
CN(C)C(=O)c1cccc(-c2ccc([C@H]3[C@@H](CO)N(C(=O)C4CCC4)[C@H]3C#N)cc2)c1	·	-52	104*	-1	72	32	11	10
C[C@H](CO)N1C[C@H](C)[C@H](CN(C)S(=O)(=O)c2ccccc2)OCCCC[C@H](C)Oc2ccc(NC(=O)Nc3cccc4ccccc34)cc2C1=O	3	-45	90	-1	·	·	·	·
C[C@@H]1CCCCO[C@@H](CN(C)Cc2ccc3c(c2)OCO3)[C@H](C)CN([C@H](C)CO)C(=O)c2cc(NC(=O)Nc3ccc(C(F)(F)F)cc3)ccc2O1	·	-69	119*	-2	102*	110*	32	104*
COc1cccc(C(=O)Nc2ccc3c(c2)C(=O)N(C)C[C@H](OC)[C@@H](C)CN(CCc2ccccc2)[C@@H](C)CO3)c1	0	-74	91	-1	·	·	·	·
C[C@@H]1CN([C@H](C)CO)C(=O)c2cc(C#CCN(C)C)cnc2O[C@H]1CN(C)Cc1ccc(-c2ccccc2)cc1	·	·	109*	0	111*	116*	?	104*
C[C@@H]1CN([C@@H](C)CO)S(=O)(=O)c2ccc(C#CCN(C)C)cc2O[C@H]1CN(C)Cc1ccccc1F	-4	-74	116*	0	?	85	51*	105*
CC1(CO)C=Cc2c(cc(O)c3c(=O)c(-c4ccc(O)cc4)coc23)O1 (stereo unspecified)	0	·	·	·	·	·	·	·
C[C@@H]1CN([C@H](C)CO)C(=O)c2c(c3ccccc3n2C)-c2ccccc2CO[C@@H]1CN(C)S(=O)(=O)c1cn(C)cn1	·	16	90	-2	·	·	·	·
O=C(C[C@@H]1C[C@H]2c3cc(NC(=O)Nc4ccc(C(F)(F)F)cc4)ccc3O[C@H]2[C@@H](CO)O1)NCc1ccc(Cl)cc1	0	-4	?	0	100*	18	0	4
O=C(O)CCCC(=O)Nc1cc(C(=O)O)ccc1Cl	0	·	·	·	·	·	·	·
COc1ccc2c3c([nH]c2c1)[C@H](CO)N(Cc1ccccc1)CC31CN(C(=O)Cc2ccccc2)C1	·	28	·	·	·	·	·	·
CO[C@H]1CN(C)C(=O)c2cc(NC(=O)NC(C)C)ccc2OC[C@H](C)N(Cc2ccccn2)C[C@H]1C	0	8	106*	1	73	5	12	14
C[C@H]1CCCCO[C@H](CN(C)C(=O)Cc2ccccc2)[C@@H](C)CN([C@@H](C)CO)C(=O)c2cc(NC(=O)Nc3ccccc3)ccc2O1	0	-45	99*	0	109*	52	28	8
CC(=O)Nc1ccc(S(=O)(=O)NC2(C(F)(F)F)C(=O)N(C3CCCCC3)C(C)=C2C(C)=O)cc1 (stereo unspecified)	0	·	·	·	·	·	·	·
CC(C)C#Cc1ccc([C@@H]2[C@@H](CO)N(C(=O)c3ccccn3)[C@H]2C#N)cc1	·	-26	92	-5	·	·	·	·
COc1ccc(NC(=O)CSc2nnc(-c3ccncc3)o2)cc1	0	·	·	·	·	·	·	·
C[C@@H]1CCCCO[C@@H](CN(C)C(=O)Nc2cccc3ccccc23)[C@H](C)CN([C@H](C)CO)C(=O)c2cc(NC(=O)c3ccccc3)ccc2O1	·	-59	103*	-2	101*	?	-18	-6
C[C@@H]1CN([C@@H](C)CO)C(=O)c2cccc(NC(=O)CCCCCC(=O)Nc3ccccc3N)c2O[C@@H]1CN(C)Cc1ccncc1	0	-2	·	-1	·	·	·	·
C=CCN1C(=O)[C@]2(O[C@H](CCO)[C@@H]([Si](C)(C)c3ccc(OC)cc3)[C@@H]2C)c2cc(NC(=O)[C@H](C)O)ccc21	0	·	·	·	·	·	·	·
CCc1cnc(N2[C@H](C#N)[C@@H](c3ccc(C#CC(C)C)cc3)[C@@H]2CO)s1	·	-47	98*	-4	104*	110*	-3	43*
C[C@H]1CN([C@@H](C)CO)S(=O)(=O)c2ccc(-c3ccccc3)cc2O[C@@H]1CN(C)C(=O)Nc1ccccc1F	0	-79	-40	1	·	·	·	·
COc1cccc(-c2ccc3c(c2)[C@@H]2[C@@H](CCN2C(=O)C2CCOCC2)[C@H](CO)N3)c1	·	-46	111*	0	90	52	-15	-6
SMILES	IDH1 mut inh	Pf Dd2 inh	T cruzi growth-1	KDM4C inh	T cruzi growth-2	T cruzi growth-3	3T3 cytotox	NIH3T3 tox 2
Cc1cc(C)c(NC(=O)CSc2nnc(-c3ccncc3)n2-c2ccccc2)c([N+](=O)[O-])c1	1	·	·	·	·	·	·	·
C[C@@H]1CN([C@@H](C)CO)C(=O)c2cc(C#CC3CCCC3)cnc2O[C@H]1CN(C)S(=O)(=O)c1cccc(F)c1	0	-42	115*	2	103*	92	27	86*
C[C@H]1CN([C@@H](C)CO)S(=O)(=O)c2ccc(-c3ccc(F)cc3)cc2O[C@@H]1CN(C)C(=O)Nc1ccc(F)cc1	·	-32	119*	-2	103*	48	20	58*
CN(C)C(=O)c1cccc(-c2ccc3c(c2)[C@@H]2[C@@H](CCN2C(=O)C2CC2)[C@@H](CO)N3)c1	·	-27	106*	2	99*	77	-4	-1
C[C@H]1CN([C@@H](C)CO)C(=O)Cc2cc(NC(=O)Nc3ccc4c(c3)OCO4)ccc2O[C@H]1CN(C)CC1CCCCC1	3	8	36	2	·	·	·	·
C[C@@H]1CCCCO[C@@H](CN(C)S(=O)(=O)c2ccc(F)cc2)[C@H](C)CN([C@H](C)CO)C(=O)c2cc(NS(=O)(=O)c3cccs3)ccc2O1	·	-48	56	3	·	·	·	·
COc1ccc(S(=O)(=O)Nc2ccc3c(c2)C(=O)N([C@H](C)CO)C[C@@H](C)[C@H](CN(C)Cc2ccc(Cl)c(Cl)c2)O3)cc1	·	1	120*	0	102*	22	9	104*
COc1ccc(S(=O)(=O)N(C)C[C@H]2OCCCC[C@H](C)Oc3ccc(NC(=O)Nc4ccccc4)cc3C(=O)N([C@H](C)CO)C[C@@H]2C)cc1	0	-38	53	-1	·	·	·	·
C[C@@H]1CN([C@@H](C)CO)S(=O)(=O)c2ccc(Br)cc2O[C@H]1CN(C)Cc1cccc(F)c1	·	-25	?	2	98*	92	53*	107*
COC(=O)CN(c1cc([N+](=O)[O-])ccc1C)S(C)(=O)=O	0	·	·	·	·	·	·	·

High-throughput results as filed in PubChem BioAssay.
